Reference: ChEMBL document CHEMBL4689842, “EUbOPEN Chemogenomics Library wave 1” (2021)

System: HEK-293T
Test: Multiplex assay against HEK293T;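 for Population Tubulin-Different-Phenotype (%): share of the cells with healthy nuclei that show this phenotype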
Format: toxicity, cell-based
Details: human
Outline: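 On a CQ1 microscope at 37°C and 5% CO2, live cells were imaged after compound addition. They had been stained at seeding with Hoechst33342, BioTracker Green Microtubule Cytoskeleton Dye, MitoTracker Red and Annexin V Alexa Fluor 680. CellPathfinder machine-learning gating assigned cells to Hoechst high-intensity objects or normal cells, normal cells to healthy, pyknosed or fragmented nuclei, and pyknosed cells to mitotic or apoptotic. Tubulin, mitochondrial-mass and membrane-permeability phenotypes are per cents of healthy-nucleus cells.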

[1] = 12 h, 1 µM, compound concentration 1 uM, replicate 1
[2] = 12 h, 1 µM, compound concentration 1 uM, replicate 2
[3] = 12 h, 10 µM, compound concentration 10 uM, replicate 1
[4] = 12 h, 10 µM, compound concentration 10 uM, replicate 2
[5] = 24 h, 1 µM, compound concentration 1 uM, replicate 1
[6] = 24 h, 1 µM, compound concentration 1 uM, replicate 2
[7] = 24 h, 10 µM, compound concentration 10 uM, replicate 1
[8] = 24 h, 10 µM, compound concentration 10 uM, replicate 2
[9] = 48 h, 1 µM, compound concentration 1 uM, replicate 1
[10] = 48 h, 1 µM, compound concentration 1 uM, replicate 2
[11] = 48 h, 10 µM, compound concentration 10 uM, replicate 1
[12] = 48 h, 10 µM, compound concentration 10 uM, replicate 2

SMILES: Cc1nc(-c2ccc(-c3ccc(C(=O)N4CCc5cc6c(cc54)C4(CCN(C)CC4)CO6)cc3)c(C)c2)no1 [SB-224289]
- Population Apoptotic (%) [1]: 59%
- Population Fragmented Nuclei (%) [1]: 17%
- Population Hoechst High Intensity Objects (%) [1]: 14%
- Population Membrane Permeable-Phenotype (%) [1]: 2%
- Population Mitochondria Different-Phenotype (%) [1]: 94%
- Population Mitotic Cells (%) [1]: 40%
- Population Normal (%) [1]: 85%
- Population Pyknosed Nuclei (%) [1]: 48%
- Population Tubulin-Different-Phenotype (%) [1]: 82%
- Total Cell Count [1]: 225
- Population Apoptotic (%) [2]: 24%
- Population Fragmented Nuclei (%) [2]: 4%
- Population Healthy Nuclei (%) [2]: 34%
- Population Hoechst High Intensity Objects (%) [2]: 3%
- Population Membrane Permeable-Phenotype (%) [2]: 12%
- Population Mitochondria Different-Phenotype (%) [2]: 75%
- Population Mitotic Cells (%) [2]: 75%
- Population Normal (%) [2]: 96%
- Population Pyknosed Nuclei (%) [2]: 60%
- Population Tubulin-Different-Phenotype (%) [2]: 66%
- Total Cell Count [2]: 194
- Population Apoptotic (%) [3]: 87%
- Population Fragmented Nuclei (%) [3]: 8%
- Population Healthy Nuclei (%) [3]: 22%
- Population Hoechst High Intensity Objects (%) [3]: 15%
- Population Membrane Permeable-Phenotype (%) [3]: 0%
- Population Mitochondria Different-Phenotype (%) [3]: 98%
- Population Mitotic Cells (%) [3]: 12%
- Population Normal (%) [3]: 84%
- Population Pyknosed Nuclei (%) [3]: 68%
- Population Tubulin-Different-Phenotype (%) [3]: 98%
- Total Cell Count [3]: 320
- Population Apoptotic (%) [4]: 88%
- Population Fragmented Nuclei (%) [4]: 3%
- Population Healthy Nuclei (%) [4]: 16%
- Population Hoechst High Intensity Objects (%) [4]: 9%
- Population Membrane Permeable-Phenotype (%) [4]: 4%
- Population Mitochondria Different-Phenotype (%) [4]: 95%
- Population Mitotic Cells (%) [4]: 11%
- Population Normal (%) [4]: 90%
- Population Pyknosed Nuclei (%) [4]: 80%
- Population Tubulin-Different-Phenotype (%) [4]: 85%
- Total Cell Count [4]: 141
- Population Apoptotic (%) [5]: 67%
- Population Fragmented Nuclei (%) [5]: 17%
- Population Healthy Nuclei (%) [5]: 35%
- Population Hoechst High Intensity Objects (%) [5]: 10%
- Population Membrane Permeable-Phenotype (%) [5]: 1%
- Population Mitochondria Different-Phenotype (%) [5]: 89%
- Population Mitotic Cells (%) [5]: 32%
- Population Normal (%) [5]: 89%
- Population Pyknosed Nuclei (%) [5]: 46%
- Population Tubulin-Different-Phenotype (%) [5]: 63%
- Total Cell Count [5]: 231
- Population Apoptotic (%) [6]: 33%
- Population Fragmented Nuclei (%) [6]: 4%
- Population Healthy Nuclei (%) [6]: 46%
- Population Hoechst High Intensity Objects (%) [6]: 3%
- Population Membrane Permeable-Phenotype (%) [6]: 5%
- Population Mitochondria Different-Phenotype (%) [6]: 73%
- Population Mitotic Cells (%) [6]: 66%
- Population Normal (%) [6]: 96%
- Population Pyknosed Nuclei (%) [6]: 48%
- Population Tubulin-Different-Phenotype (%) [6]: 73%
- Total Cell Count [6]: 232
- Population Apoptotic (%) [7]: 92%
- Population Fragmented Nuclei (%) [7]: 8%
- Population Healthy Nuclei (%) [7]: 13%
- Population Hoechst High Intensity Objects (%) [7]: 18%
- Population Membrane Permeable-Phenotype (%) [7]: 2%
- Population Mitochondria Different-Phenotype (%) [7]: 100%
- Population Mitotic Cells (%) [7]: 7%
- Population Normal (%) [7]: 81%
- Population Pyknosed Nuclei (%) [7]: 77%
- Population Tubulin-Different-Phenotype (%) [7]: 100%
- Total Cell Count [7]: 316
- Population Apoptotic (%) [8]: 97%
- Population Fragmented Nuclei (%) [8]: 5%
- Population Healthy Nuclei (%) [8]: 24%
- Population Hoechst High Intensity Objects (%) [8]: 12%
- Population Membrane Permeable-Phenotype (%) [8]: 0%
- Population Mitotic Cells (%) [8]: 2%
- Population Normal (%) [8]: 88%
- Population Pyknosed Nuclei (%) [8]: 70%
- Population Tubulin-Different-Phenotype (%) [8]: 93%
- Total Cell Count [8]: 150
- Population Apoptotic (%) [9]: 76%
- Population Fragmented Nuclei (%) [9]: 21%
- Population Healthy Nuclei (%) [9]: 48%
- Population Hoechst High Intensity Objects (%) [9]: 12%
- Population Membrane Permeable-Phenotype (%) [9]: 0%
- Population Mitochondria Different-Phenotype (%) [9]: 67%
- Population Mitotic Cells (%) [9]: 23%
- Population Normal (%) [9]: 87%
- Population Pyknosed Nuclei (%) [9]: 30%
- Population Tubulin-Different-Phenotype (%) [9]: 53%
- Total Cell Count [9]: 261
- Population Apoptotic (%) [10]: 25%
- Population Fragmented Nuclei (%) [10]: 4%
- Population Healthy Nuclei (%) [10]: 72%
- Population Hoechst High Intensity Objects (%) [10]: 4%
- Population Membrane Permeable-Phenotype (%) [10]: 2%
- Population Mitochondria Different-Phenotype (%) [10]: 45%
- Population Mitotic Cells (%) [10]: 75%
- Population Normal (%) [10]: 95%
- Population Pyknosed Nuclei (%) [10]: 22%
- Population Tubulin-Different-Phenotype (%) [10]: 56%
- Total Cell Count [10]: 371
- Population Apoptotic (%) [11]: 92%
- Population Fragmented Nuclei (%) [11]: 13%
- Population Healthy Nuclei (%) [11]: 10%
- Population Hoechst High Intensity Objects (%) [11]: 26%
- Population Membrane Permeable-Phenotype (%) [11]: 7%
- Population Mitochondria Different-Phenotype (%) [11]: 100%
- Population Mitotic Cells (%) [11]: 7%
- Population Normal (%) [11]: 73%
- Population Pyknosed Nuclei (%) [11]: 75%
- Population Tubulin-Different-Phenotype (%) [11]: 82%
- Total Cell Count [11]: 363
- Population Apoptotic (%) [12]: 100%
- Population Fragmented Nuclei (%) [12]: 5%
- Population Healthy Nuclei (%) [12]: 28%
- Population Hoechst High Intensity Objects (%) [12]: 17%
- Population Membrane Permeable-Phenotype (%) [12]: 6%
- Population Mitochondria Different-Phenotype (%) [12]: 96%
- Population Mitotic Cells (%) [12]: 0%
- Population Normal (%) [12]: 82%
- Population Pyknosed Nuclei (%) [12]: 66%
- Population Tubulin-Different-Phenotype (%) [12]: 57%
- Total Cell Count [12]: 139
